Assay results: ChEMBL document CHEMBL4350961, “Discovery of Pyrrolo[3,2- d]pyrimidin-4-one Derivatives as a New Class of Potent and Cell-Active Inhibitors of P300/CBP-Associated Factor Bromodomain” (J Med Chem, 2019)
Activity calls are given as the source filed them. The calls are words filed in the database; no cut-off is given here.

Tests used:
[1] = Clearance in human liver microsomes at 1 uM in presence of NADPH by LC-MS analysis; type: ADME, Microsome; details: read-out: CLH
How it was run: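 Compound at 1 μM with 0.5 mg/mL human liver microsomes and 1 mM NADPH; sampled at 0, 5, 15, 30 and 45 min, stopped with acetonitrile, then centrifuged.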

[2] = target: Protein polybromo-1 (Homo sapiens) (UniProt Q86U86); assay: Binding affinity to human partial length PBRM1 bromodomain 5 (S645 to D766 residues) expressed in bacterial expression system at 1 uM by BROMOscan assay
How it was run: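 BROMOscan bromodomain cross-screen run by an outside service, compound at 1 µM against 32 recombinant bromodomains. Binding given as percent of control.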

Homo sapiens [3] = species: Homo sapiens; assay: Inhibition of recombinant human PRAK R291E mutant at 10 uM using KKLRRTLSVA as substrate measured after 40 mins in presence of [gamma33P]ATP by scintillation counting method
[4] = target: DNA-dependent protein kinase catalytic subunit (Homo sapiens) (UniProt P78527); assay: Inhibition of recombinant full-length human DNA-PK at 10 uM using GST-cMyc-p53 as substrate measured after 40 mins by fluorescence assay
[5] = target: Calcium/calmodulin-dependent protein kinase type II subunit alpha (Homo sapiens) (UniProt Q9UQM7); assay: Inhibition of recombinant full-length human CaMK2alpha at 10 uM using calmodulin as substrate measured after 40 mins in presence of [gamma33P]ATP by scintillation counting method
Calcium/calmodulin-dependent protein kinase type II subunit alpha (Homo sapiens), sequence (Q9UQM7 whole entry): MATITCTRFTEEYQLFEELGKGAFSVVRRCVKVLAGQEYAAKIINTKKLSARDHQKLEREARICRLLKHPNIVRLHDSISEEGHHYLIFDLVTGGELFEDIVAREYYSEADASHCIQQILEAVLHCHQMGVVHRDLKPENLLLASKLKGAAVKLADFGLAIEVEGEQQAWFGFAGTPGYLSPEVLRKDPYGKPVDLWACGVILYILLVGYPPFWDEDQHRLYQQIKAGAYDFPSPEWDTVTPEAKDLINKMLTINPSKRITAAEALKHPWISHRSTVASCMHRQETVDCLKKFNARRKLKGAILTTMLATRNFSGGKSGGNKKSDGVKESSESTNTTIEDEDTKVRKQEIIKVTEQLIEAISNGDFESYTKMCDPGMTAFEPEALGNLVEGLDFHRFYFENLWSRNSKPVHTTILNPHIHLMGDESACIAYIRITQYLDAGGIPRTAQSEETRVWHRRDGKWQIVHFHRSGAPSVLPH

[6] = target: CDK2/Cyclin A2 (Homo sapiens) (UniProt P24941+P20248); assay: Inhibition of recombinant full-length human CDK2/cyclinA at 10 uM using histone H1 as substrate measured after 40 mins in presence of [gamma33P]ATP by scintillation counting method; type: protein-complex assay
[7] = target: Serine/threonine-protein kinase PLK1 (Homo sapiens) (UniProt P53350); assay: Inhibition of recombinant full-length human Plk1 at 10 uM using casein as substrate measured after 40 mins in presence of [gamma33P]ATP by scintillation counting method
Mus musculus [8] = species: Mus musculus; assay: Inhibition of recombinant full-length mouse PI3K p110beta/p85beta R123L mutant at 10 uM using phosphatidylinositol-4, 5-bisphosphate as substrate measured after 40 mins by HTRF assay
[9] = target: PI3-kinase p110-alpha/p85-alpha (Homo sapiens) (UniProt P27986+P42336); assay: Inhibition of recombinant full-length human PI3K p110alpha/p85alpha at 10 uM using phosphatidylinositol-4, 5-bisphosphate as substrate measured after 40 mins by fluorescence assay; type: protein-complex assay
Homo sapiens [10] = species: Homo sapiens; assay: Inhibition of recombinant human DDR1 V833L mutant (492 to end residues) at 10 uM using KKKSPGEYVNIEFG as substrate measured after 40 mins in presence of [gamma33P]ATP by scintillation counting method
[11] = target: Interferon-induced, double-stranded RNA-activated protein kinase (Homo sapiens) (UniProt P19525); assay: Inhibition of recombinant human PKR (252 to end residues) at 10 uM using RSRSRSRSRSRSRSR as substrate measured after 40 mins in presence of [gamma33P]ATP by scintillation counting method
Interferon-induced, double-stranded RNA-activated protein kinase (Homo sapiens), sequence (P19525 whole entry): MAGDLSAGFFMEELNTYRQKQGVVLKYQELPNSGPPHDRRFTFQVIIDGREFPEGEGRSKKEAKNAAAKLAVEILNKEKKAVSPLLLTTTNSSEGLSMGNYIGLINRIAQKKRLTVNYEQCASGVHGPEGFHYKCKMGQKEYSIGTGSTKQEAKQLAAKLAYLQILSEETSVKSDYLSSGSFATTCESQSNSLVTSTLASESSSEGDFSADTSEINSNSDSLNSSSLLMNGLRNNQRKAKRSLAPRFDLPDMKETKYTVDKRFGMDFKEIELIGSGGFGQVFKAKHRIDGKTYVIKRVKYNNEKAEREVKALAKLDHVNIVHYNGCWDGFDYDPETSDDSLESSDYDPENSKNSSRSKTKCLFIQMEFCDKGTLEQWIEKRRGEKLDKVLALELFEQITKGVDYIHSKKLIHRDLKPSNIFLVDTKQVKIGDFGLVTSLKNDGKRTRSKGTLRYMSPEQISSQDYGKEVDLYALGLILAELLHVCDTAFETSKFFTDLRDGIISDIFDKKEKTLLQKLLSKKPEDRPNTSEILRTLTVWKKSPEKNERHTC

[12] = target: Beta-adrenergic receptor kinase 1 (Homo sapiens) (UniProt P25098); assay: Inhibition of recombinant full-length human GRK2 at 10 uM using casein as substrate measured after 40 mins in presence of [gamma33P]ATP by scintillation counting method
Mus musculus [13] = species: Mus musculus; assay: Inhibition of recombinant mouse ARG M982V/A562 mutant (27 to end residues) at 10 uM using EAIYAAPFAKKK as substrate measured after 40 mins in presence of [gamma33P]ATP by scintillation counting method
Mus musculus [14] = species: Mus musculus; assay: Inhibition of recombinant full-length mouse PI3K p110beta/p85alpha R123L mutant at 10 uM using phosphatidylinositol-4, 5-bisphosphate as substrate measured after 40 mins by HTRF assay
[15] = target: Mitogen-activated protein kinase 14 (Homo sapiens) (UniProt Q16539); assay: Inhibition of recombinant full-length human SAPK2a at 10 uM using myelin basic protein as substrate measured after 40 mins in presence of [gamma33P]ATP by scintillation counting method
Mitogen-activated protein kinase 14 (Homo sapiens), sequence (Q16539 whole entry, the tested form may be a part): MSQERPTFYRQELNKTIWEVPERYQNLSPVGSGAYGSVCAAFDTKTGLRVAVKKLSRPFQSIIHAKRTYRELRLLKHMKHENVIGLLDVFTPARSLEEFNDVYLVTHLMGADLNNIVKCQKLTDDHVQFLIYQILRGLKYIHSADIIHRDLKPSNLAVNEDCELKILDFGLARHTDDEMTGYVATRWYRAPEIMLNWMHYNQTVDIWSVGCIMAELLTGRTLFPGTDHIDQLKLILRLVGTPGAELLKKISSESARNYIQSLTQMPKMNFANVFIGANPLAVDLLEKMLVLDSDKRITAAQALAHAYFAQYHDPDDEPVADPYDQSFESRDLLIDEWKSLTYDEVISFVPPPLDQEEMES

[16] = target: Ephrin type-A receptor 8 (Homo sapiens) (UniProt P29322); assay: Inhibition of recombinant human EphA8 (615 to 911 residues) at 10 uM using KTFCGTPEYLAPEVRREPRILSEEEQEMFRDFDYIADWC as substrate measured after 40 mins in presence of [gamma33P]ATP by scintillation counting method
[17] = target: Histone acetyltransferase p300 (Homo sapiens) (UniProt Q09472); assay: Binding affinity to human N-terminal His-tagged EP300 assessed as change in melting temperature at 10 uM by SYPRO orange dye-based fluorescence assay
How it was run: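 Thermal shift with His-tagged human bromodomain at 2 μM final in 10 mM HEPES pH 7.5, 500 mM NaCl. Compound at 10 μM final with 0.1% DMSO; SYPRO Orange at 1:1000. Equilibrated 3 min at 25 °C, then heated from 25 to 95 °C at 1 °C/min. Melting temperature shift taken from fluorescence; at least duplicate.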

[18] = target: Serine/threonine-protein kinase Sgk3 (Homo sapiens) (UniProt Q96BR1); assay: Inhibition of human SGK3 (119 to end residues) using GRPRTSSFAEGKK as substrate measured after 40 mins in presence of [gamma33P]ATP by scintillation counting method
Serine/threonine-protein kinase Sgk3 (Homo sapiens), sequence (Q96BR1 whole entry): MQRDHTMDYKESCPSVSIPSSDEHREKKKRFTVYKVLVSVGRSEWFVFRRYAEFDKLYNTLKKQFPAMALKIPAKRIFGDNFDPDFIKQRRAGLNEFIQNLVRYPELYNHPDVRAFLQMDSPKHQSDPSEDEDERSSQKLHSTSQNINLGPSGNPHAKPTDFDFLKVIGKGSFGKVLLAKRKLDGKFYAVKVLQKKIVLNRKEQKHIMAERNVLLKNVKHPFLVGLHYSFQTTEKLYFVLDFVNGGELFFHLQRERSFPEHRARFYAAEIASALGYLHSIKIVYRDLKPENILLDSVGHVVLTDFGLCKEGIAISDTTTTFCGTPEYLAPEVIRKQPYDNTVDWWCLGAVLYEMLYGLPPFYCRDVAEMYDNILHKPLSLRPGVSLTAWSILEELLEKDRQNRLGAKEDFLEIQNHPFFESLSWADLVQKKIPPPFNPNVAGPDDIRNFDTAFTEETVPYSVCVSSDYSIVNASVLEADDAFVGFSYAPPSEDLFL
How it was run: (§1)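 Kinase panel of 422 kinases screened by Eurofins KinaseProfiler at a single test-compound concentration of 10 µM.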

[19] = target: Death-associated protein kinase 1 (Homo sapiens) (UniProt P53355); assay: Inhibition of recombinant human DAPK1 (1 to 296 residues) at 10 uM using KKLNRTLSFAEPG as substrate measured after 40 mins in presence of [gamma33P]ATP by scintillation counting method
Death-associated protein kinase 1 (Homo sapiens), sequence (P53355 whole entry, looked up, the tested form may be a part): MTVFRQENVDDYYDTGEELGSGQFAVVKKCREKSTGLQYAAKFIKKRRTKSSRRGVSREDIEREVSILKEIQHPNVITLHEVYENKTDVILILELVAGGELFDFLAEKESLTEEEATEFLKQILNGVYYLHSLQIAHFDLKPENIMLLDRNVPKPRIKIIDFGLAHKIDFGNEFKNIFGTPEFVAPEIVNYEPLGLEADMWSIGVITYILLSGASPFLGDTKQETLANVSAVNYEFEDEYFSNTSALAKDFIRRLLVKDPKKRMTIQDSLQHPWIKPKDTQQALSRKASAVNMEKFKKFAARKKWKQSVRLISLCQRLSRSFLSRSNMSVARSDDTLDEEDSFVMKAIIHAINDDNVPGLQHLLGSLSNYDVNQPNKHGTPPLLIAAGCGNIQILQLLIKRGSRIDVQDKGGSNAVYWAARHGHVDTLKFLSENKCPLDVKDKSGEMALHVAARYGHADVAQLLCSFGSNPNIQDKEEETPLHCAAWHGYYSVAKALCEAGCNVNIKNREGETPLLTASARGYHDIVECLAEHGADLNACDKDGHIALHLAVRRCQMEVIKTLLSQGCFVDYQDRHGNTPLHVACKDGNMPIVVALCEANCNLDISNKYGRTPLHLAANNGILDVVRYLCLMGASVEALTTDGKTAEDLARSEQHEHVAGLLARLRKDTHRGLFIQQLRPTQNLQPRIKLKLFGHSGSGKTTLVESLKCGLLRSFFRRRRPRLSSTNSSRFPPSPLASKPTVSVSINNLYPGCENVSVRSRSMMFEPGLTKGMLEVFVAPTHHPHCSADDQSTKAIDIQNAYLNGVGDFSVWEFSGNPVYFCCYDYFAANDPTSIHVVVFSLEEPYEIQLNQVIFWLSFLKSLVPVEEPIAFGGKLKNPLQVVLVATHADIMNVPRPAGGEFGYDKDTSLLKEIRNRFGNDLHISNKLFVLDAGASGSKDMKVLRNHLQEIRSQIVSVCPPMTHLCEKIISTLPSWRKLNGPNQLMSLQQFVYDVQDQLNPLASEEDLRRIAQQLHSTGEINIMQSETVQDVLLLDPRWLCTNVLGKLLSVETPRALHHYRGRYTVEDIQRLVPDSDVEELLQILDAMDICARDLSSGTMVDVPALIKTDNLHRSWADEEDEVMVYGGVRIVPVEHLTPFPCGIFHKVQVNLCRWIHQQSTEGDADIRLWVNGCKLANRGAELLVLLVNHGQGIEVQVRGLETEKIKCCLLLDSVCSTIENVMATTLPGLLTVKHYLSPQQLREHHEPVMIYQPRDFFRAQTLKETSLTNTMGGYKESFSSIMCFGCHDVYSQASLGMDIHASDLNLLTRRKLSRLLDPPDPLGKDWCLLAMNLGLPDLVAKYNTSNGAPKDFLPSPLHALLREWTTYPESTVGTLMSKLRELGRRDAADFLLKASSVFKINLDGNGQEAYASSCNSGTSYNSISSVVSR

[20] = target: Tyrosine-protein kinase receptor TYRO3 (Homo sapiens) (UniProt Q06418); assay: Inhibition of human RSE (451 to end residues) using KVEKIGEGTYGVVYK as substrate measured after 40 mins in presence of [gamma33P]ATP by scintillation counting method; how it was run: as §1
[21] = target: Activated CDC42 kinase 1 (Homo sapiens) (UniProt Q07912); assay: Inhibition of recombinant human ACK1 (1 to 389 residues) at 10 uM using EFPIYDFLPAKKK as substrate measured after 40 mins in presence of [gamma33P]ATP by scintillation counting method
Activated CDC42 kinase 1 (Homo sapiens), sequence (Q07912 whole entry, looked up, the tested form may be a part): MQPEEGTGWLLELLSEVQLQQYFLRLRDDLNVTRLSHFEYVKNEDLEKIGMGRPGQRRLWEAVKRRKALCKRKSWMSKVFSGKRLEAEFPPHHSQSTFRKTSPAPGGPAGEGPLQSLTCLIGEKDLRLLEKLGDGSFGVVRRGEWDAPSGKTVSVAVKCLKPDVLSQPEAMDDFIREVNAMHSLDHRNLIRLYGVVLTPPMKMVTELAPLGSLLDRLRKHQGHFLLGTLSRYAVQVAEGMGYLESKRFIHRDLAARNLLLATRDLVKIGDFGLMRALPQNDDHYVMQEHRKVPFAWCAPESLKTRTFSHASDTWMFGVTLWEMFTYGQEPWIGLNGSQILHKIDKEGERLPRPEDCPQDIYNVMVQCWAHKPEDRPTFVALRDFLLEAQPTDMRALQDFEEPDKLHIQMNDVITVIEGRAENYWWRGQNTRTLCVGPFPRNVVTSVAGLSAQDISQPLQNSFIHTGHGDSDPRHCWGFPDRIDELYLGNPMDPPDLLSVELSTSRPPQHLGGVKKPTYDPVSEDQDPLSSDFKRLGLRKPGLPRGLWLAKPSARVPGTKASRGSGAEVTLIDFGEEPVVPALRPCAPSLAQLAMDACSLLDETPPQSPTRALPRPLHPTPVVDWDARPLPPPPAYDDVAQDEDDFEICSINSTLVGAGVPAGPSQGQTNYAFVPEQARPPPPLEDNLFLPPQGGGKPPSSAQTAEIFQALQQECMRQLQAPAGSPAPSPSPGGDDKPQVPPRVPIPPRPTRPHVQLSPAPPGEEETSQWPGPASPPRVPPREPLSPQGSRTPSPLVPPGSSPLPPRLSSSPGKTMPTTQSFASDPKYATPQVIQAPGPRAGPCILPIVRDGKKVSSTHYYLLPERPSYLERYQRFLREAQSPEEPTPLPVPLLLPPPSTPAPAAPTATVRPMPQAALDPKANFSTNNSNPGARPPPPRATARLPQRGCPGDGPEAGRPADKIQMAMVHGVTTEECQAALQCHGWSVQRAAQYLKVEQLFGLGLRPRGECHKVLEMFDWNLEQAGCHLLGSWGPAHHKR

[22] = target: Interleukin-1 receptor-associated kinase 1 (Homo sapiens) (UniProt P51617); assay: Inhibition of recombinant human IRAK1 (194 to end residues) at 10 uM using myelin basic protein as substrate measured after 40 mins in presence of [gamma33P]ATP by scintillation counting method
Interleukin-1 receptor-associated kinase 1 (Homo sapiens), sequence (P51617 whole entry, looked up): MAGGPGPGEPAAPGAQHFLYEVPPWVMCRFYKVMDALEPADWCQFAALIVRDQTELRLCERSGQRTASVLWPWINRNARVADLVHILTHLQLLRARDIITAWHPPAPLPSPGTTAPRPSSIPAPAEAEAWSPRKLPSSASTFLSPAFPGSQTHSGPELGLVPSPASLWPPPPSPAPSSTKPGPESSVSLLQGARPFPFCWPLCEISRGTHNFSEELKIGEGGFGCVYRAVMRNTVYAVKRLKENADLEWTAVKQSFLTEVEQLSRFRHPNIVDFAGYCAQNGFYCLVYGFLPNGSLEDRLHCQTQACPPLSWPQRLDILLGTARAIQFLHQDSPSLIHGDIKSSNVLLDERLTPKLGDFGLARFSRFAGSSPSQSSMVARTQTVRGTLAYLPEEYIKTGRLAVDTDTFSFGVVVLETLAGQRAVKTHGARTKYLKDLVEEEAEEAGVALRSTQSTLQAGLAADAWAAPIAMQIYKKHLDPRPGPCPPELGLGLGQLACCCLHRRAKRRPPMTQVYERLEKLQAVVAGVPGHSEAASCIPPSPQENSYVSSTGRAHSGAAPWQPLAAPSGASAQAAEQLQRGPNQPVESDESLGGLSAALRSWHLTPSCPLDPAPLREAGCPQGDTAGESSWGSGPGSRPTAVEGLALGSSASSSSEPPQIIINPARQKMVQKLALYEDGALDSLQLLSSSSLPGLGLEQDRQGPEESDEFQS

[23] = Tmax in Sprague-Dawley rat at 10 mg/kg, po administered via gavage by LC-MS/MS analysis; type: ADME, organism-based; details: in vivo
[24] = target: Cyclin-Y/Cyclin-dependent kinase 16 (Homo sapiens) (UniProt Q00536+Q8ND76); assay: Inhibition of recombinant full length human CDK16/cyclinY at 10 uM using PKSPKARKKL as substrate measured after 120 mins in presence of [gamma33P]ATP by scintillation counting method; type: protein-complex assay

CN1C[C@H](Nc2nc3cc[nH]c3c(=O)n2C)C[C@H](c2ccc3c(c2)OCCO3)C1
CLint scaled at 1 µM [1]: 45 mL/min/kg | Activity [2]: inactive | inhibition (Homo sapiens [3]): inactive | inhibition [4]: inactive | inhibition [5]: inactive | inhibition [6]: inactive | inhibition [7]: inactive | inhibition (Mus musculus [8]): inactive | inhibition [9]: inactive | inhibition (Homo sapiens [10]): inactive | inhibition [11]: inactive | inhibition [12]: inactive | inhibition (Mus musculus [13]): inactive | inhibition (Mus musculus [14]): inactive | inhibition [15]: inactive | inhibition [16]: inactive | ΔTm [17]: 0.1 °C | inhibition [18]: inactive | inhibition [19]: inactive | inhibition [20]: inactive | inhibition [21]: inactive | inhibition [22]: inactive | Tmax [23]: 40.2 min | inhibition [24]: inactive
